# Assay results: ChEMBL document CHEMBL1667760, “Synthesis and biological evaluation of 3,5-diaryl isoxazoline/isoxazole linked 2,3-dihydroquinazolinone hybrids as anticancer agents” (2011)
# Calls of active or inactive are those of the source. No cut-off for these calls is given here.
# Assays:
# A549 = experiment: Cytotoxicity against human A549 cells after 48 hrs by sulforhodamine B assay; format: functional; details: A549, 48 h
# How it was run: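 Cells were grown in RPMI 1640 with 10% FBS and 2 mM L-glutamine, plated at densities set by doubling time, and pre-incubated 24 h at 37 °C, 5% CO2. Drugs were tested at 0.1, 1, 10 and 100 µM in triplicate wells for 48 h continuous exposure. Cells were fixed with 10% TCA (final) and stained with 0.4% SRB. A540 was read against a 690 nm reference, and percent growth was calculated relative to control. Experiments were repeated three times.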
# CCRF-CEM = experiment: Cytotoxicity against human CCRF-CEM cells after 48 hrs by sulforhodamine B assay; format: functional
# How it was run: (§1)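 Run by the NCI 60-cell-line screen. A one-dose pre-test was done first, followed by the main test over a 5-log dose range (10^-4 to 10^-8 M). Results are reported as log molar GI50 (50% net growth inhibition), TGI (total growth inhibition) and LC50 (50% net cell death), with mean-graph midpoints across all lines.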
# MCF7 [1] = experiment: Induction of apoptosis in human MCF7 cells assessed as nuclear fragmentation at 5 uM after 48 hrs by DAPI staining; format: functional, cell-based
# How it was run: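 MCF-7 cells grown on glass coverslips and incubated 48 h with or without compound. Fixed in 3% paraformaldehyde/0.02% glutaraldehyde in PBS, stained with DAPI, and nuclear morphology examined by fluorescence microscopy.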
# SNB-75 = experiment: Cytotoxicity against human SNB75 cells after 48 hrs by sulforhodamine B assay; format: functional; details: SNB-75, 48 h
# How it was run: (§2)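 NCI 60-cell-line panel screen of human tumor lines: a one-dose pre-test, then the main test over a 5-log range (10^-4–10^-8 M). GI50, TGI and LC50 are reported as log molar concentrations for 50% net growth inhibition, total growth inhibition and 50% net cell death. Mean graph midpoints are also calculated.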
# MDA-MB-435 = experiment: Cytotoxicity against human MDA-MB-435 cells after 48 hrs by sulforhodamine B assay; format: functional; details: MDA-MB-435, 48 h; how it was run: as §1
# CAKI-1 = experiment: Cytotoxicity against human Caki1 cells after 48 hrs by sulforhodamine B assay; format: functional; details: CAKI-1, 48 h; how it was run: as §1
# MCF7 [2] = experiment: Cell cycle arrest in human MCF7 cells assessed as accumulation at G1 phase at 5 uM after 24 hrs using propidium iodide staining by flow cytometry relative to control; format: functional
# How it was run: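 MCF-7 cells were seeded at 5×10^5 per 60 mm dish and grown 24 h. They were then exposed to 5 uM compound for a further 24 h, with untreated control cells alongside. Cells were trypsinised, fixed in ice-cold 70% ethanol (4 °C, 30 min), treated with 1 mg/ml RNase A (37 °C, 30 min) and stained with propidium iodide/citrate/Triton solution. DNA content was read by flow cytometry on 20,000 events.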
# EKVX = experiment: Cytotoxicity against human EKVX cells after 48 hrs by sulforhodamine B assay; format: functional
# How it was run: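 Run by the NCI 60 human tumour cell line screen. A one-dose pre-test across sixty lines came first. The main test then used a 5-log dose range (10^-4–10^-8 M). Values derived per cell line were GI50 (log molar concentration for 50% net growth inhibition), TGI (total growth inhibition) and LC50 (50% net cell death).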
# UACC-62 = experiment: Cytotoxicity against human UACC62 cells after 48 hrs by sulforhodamine B assay; format: functional; details: UACC-62, 48 h; how it was run: as §2
# MCF7 [3] = experiment: Reduction of CDK1 expression in human MCF7 cells at 5 uM after 24 hrs by Western blotting; format: functional, cell-based
# How it was run: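 MCF-7 cells, kept in DMEM with 10% fetal calf serum at 37 °C under 5% CO2, treated 24 h. Lysis in ice-cold RIPA with protease inhibitors; Bradford quantitation; 30 µg protein per lane on 12% SDS-PAGE, then PVDF. Primary antibodies (1:500) at 4 °C overnight; HRP secondary (1:2000); chemiluminescence detection; β-actin loading control.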
# SK-OV-3 = experiment: Cytotoxicity against human SKOV3 cells after 48 hrs by sulforhodamine B assay; format: functional; details: SK-OV-3, 48 h; how it was run: as §1
# SF-295 = experiment: Cytotoxicity against human SF295 cells after 48 hrs by sulforhodamine B assay; format: functional; details: SF-295, 48 h; how it was run: as §1
# A498 = experiment: Cytotoxicity against human A498 cells after 48 hrs by sulforhodamine B assay; format: functional; details: A498, 48 h; how it was run: as §1
# COLO 205 = experiment: Cytotoxicity against human COLO205 cells after 48 hrs by sulforhodamine B assay; format: functional; details: COLO 205, 48 h; how it was run: as §1
# U-251 = experiment: Cytotoxicity against human U251 cells after 48 hrs by sulforhodamine B assay; format: functional; details: U-251, 48 h; how it was run: as §2
# OVCAR-5 = experiment: Cytotoxicity against human OVCAR5 cells after 48 hrs by sulforhodamine B assay; format: functional; details: OVCAR-5, 48 h; how it was run: as §1
# NCI-H322M = experiment: Cytotoxicity against human NCI-H322M cells after 48 hrs by sulforhodamine B assay; format: functional; how it was run: as §1
# [4] = read-out: pLC50 (the source's name) (converted)
smiles,measurement,setting,value
COc1cc(C2NC(=O)c3ccccc3N2)ccc1OCCCCCOc1c(OC)cc(C2=NOC(c3cc(OC)c(OC)c(OC)c3)C2)cc1OC (centres undefined),LC50,A549,> 100 µM
same,GI50,A549; read-out: pGI50 (converted),0.324 µM
same,TGI,A549; read-out: pTGI,> 100 µM
same,GI50,CCRF-CEM,0.631 µM
same,CC50,CCRF-CEM; [4],> 100 µM
same,TGI,CCRF-CEM; read-out: pTGI,> 100 µM
same,inhibition,MCF7 [1],Active
same,GI50,SNB-75,11.2 µM
same,CC50,SNB-75; [4],> 100 µM
same,TGI,SNB-75; read-out: pTGI,> 100 µM
same,GI50,MDA-MB-435,0.417 µM
same,CC50,MDA-MB-435; [4],> 100 µM
same,TGI,MDA-MB-435; read-out: pTGI,> 100 µM
same,GI50,CAKI-1,> 100 µM
same,CC50,CAKI-1; [4],> 100 µM
same,TGI,CAKI-1; read-out: pTGI,> 100 µM
same,Activity,MCF7 [2],32.15%
same,CC50,EKVX; [4],> 100 µM
same,TGI,EKVX; read-out: pTGI,> 100 µM
same,GI50,UACC-62,0.257 µM
same,CC50,UACC-62; [4],> 100 µM
same,TGI,UACC-62; read-out: pTGI,> 100 µM
same,Activity,MCF7 [3],Active
same,GI50,SK-OV-3,25.1 µM
same,CC50,SK-OV-3; [4],> 100 µM
same,TGI,SK-OV-3; read-out: pTGI,> 100 µM
same,GI50,SF-295,0.398 µM
same,CC50,SF-295; [4],> 100 µM
same,TGI,SF-295; read-out: pTGI,> 100 µM
same,GI50,A498,19.5 µM
same,CC50,A498; [4],> 100 µM
same,TGI,A498; read-out: pTGI,> 100 µM
same,GI50,COLO 205,34.7 µM
same,CC50,COLO 205; [4],> 100 µM
same,TGI,COLO 205; read-out: pTGI,> 100 µM
same,GI50,U-251,15.1 µM
same,CC50,U-251; [4],> 100 µM
same,TGI,U-251; read-out: pTGI,> 100 µM
same,GI50,OVCAR-5,36.3 µM
same,CC50,OVCAR-5; [4],> 100 µM
same,TGI,OVCAR-5; read-out: pTGI,> 100 µM
same,GI50,NCI-H322M,> 100 µM
same,CC50,NCI-H322M; [4],> 100 µM
same,TGI,NCI-H322M; read-out: pTGI,> 100 µM
